According to ChEMBL document CHEMBL5346935, “Novel O-benzylcinnamic acid derivative L26 treats acute lung injury in mice by MD-2” (Eur J Med Chem, 2023):
Active and inactive are the calls of the source. The calls are words filed in the database; no cut-off is given here.

What was measured:
[1] = (§1) Antiinflammatory activity in LPS-induced HEK-Blue hTLR4 cells assessed as reduction in alkaline phosphatase activity at 10 uM pretreated with compound for 0.5 hr followed by LPS induction and measured after 24 hrs; type: functional, Homo sapiens; design: scale not given: the % may be the effect or the level left; conditions: time 24.5 hrs
In short: (§2)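 HEK-Blue-TLR4 cells (2×10^4/well, DMEM with 10% FBS) were grown for 24 h, then pretreated with compound or DMSO for 0.5 h. LPS was added at 0.5 µg/mL for 24 h. Supernatant ALP activity was read at 405 nm with a kit. Values are mean ± SEM of three independent experiments.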

HEK-Blue hTLR4 = experiment: as §1; type: functional; conditions: Homo sapiens, time 24.5 hrs; in short: as §2
RAW264.7 [2] = experiment: Antiinflammatory activity in LPS-induced mouse RAW264.7 cells assessed as decrease in LPS-induced IL-6 secretion pretreated for 30 mins followed by LPS-induction and measured after 24 hrs by ELISA analysis; type: functional, cell-based
In short: (§3)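 RAW 264.7 macrophages were pretreated for 30 min with 1–10 µM compound or DMSO vehicle, then stimulated with LPS (0.5 µg/mL). After 24 h, supernatant IL-6 and TNF-α were measured by ELISA. Results are mean ± SEM of triplicates, expressed as percent of the LPS group, with Student's t-test.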

RAW264.7 [3] = experiment: Antiinflammatory activity in LPS-induced mouse RAW264.7 cells assessed as decrease in LPS-induced TNF-alpha secretion pretreated for 30 mins followed by LPS-induction and measured after 24 hrs by ELISA analysis; type: functional, cell-based; in short: as §3
[4] = AUC (0 to t) in Sprague-Dawley rat at 10 mg/kg, po measured at 5 to 24 hrs by UPLC-MS/MS analysis; type: ADME, organism-based; design: dose 10 mg/kg, time upper 24 hrs, time lower 5 hrs, route po; conditions: in vivo
In short: (§4)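 Male SD rats (200 g ± 20 g, n = 6) were dosed orally by gavage at 10 mg/kg, suspended in CMC-Na with DMSO (<0.1%). Tail-vein blood was drawn at 5 min, 15 min, 30 min, 1, 2, 4, 6, 9, 12 and 24 h and centrifuged. Plasma supernatant was precipitated with an equal volume of acetonitrile and run on UPLC-MS/MS. Parameters came from a non-compartmental fit.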

[5] = AUC (0 to infinity) in Sprague-Dawley rat at 10 mg/kg, po measured at 5 to 24 hrs by UPLC-MS/MS analysis; type: ADME, organism-based; design: time lower 5 hrs, dose 10 mg/kg, time upper 24 hrs, route po; conditions: in vivo; in short: as §4
[6] = Half life in Sprague-Dawley rat at 10 mg/kg, po measured at 5 to 24 hrs by UPLC-MS/MS analysis; type: ADME, organism-based; conditions: in vivo, time 5-24 hrs; in short: as §4
[7] = Tmax in Sprague-Dawley rat at 10 mg/kg, po measured at 5 to 24 hrs by UPLC-MS/MS analysis; type: ADME, organism-based; conditions: in vivo, time 5-24 hrs; in short: as §4
[8] = Cmax in Sprague-Dawley rat at 10 mg/kg, po measured at 5 to 24 hrs by UPLC-MS/MS analysis; type: ADME, organism-based; design: dose 10 mg/kg, time 5-24 hrs, route po; conditions: in vivo; in short: as §4
RAW264.7 [9] = experiment: Binding affinity to MD-2 in mouse RAW264.7 cells assessed as reduction in LPS/MD-2/TLR4 polymers formation incubated for 12 hrs by immunoprecipitation assay; type: cell-based
Mus musculus [10] = experiment: Antiinflammatory activity in LPS-induced C57BL/6 mouse acute lung injury model assessed as decrease in […] TNF-alpha mRNA expression level at 5 mg/kg, po administered every 12 hrs for 36 hrs followed by LPS-induction for 12 hrs and measured at 6 hrs post LPS challenge by q-RTPCR analysis; type: functional, organism-based; conditions: time 54.0 hrs
In short: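 C57BL/6 mice (8 per group) were gavaged with 5 mg/kg in 0.5% CMC-Na every 12 h for 36 h. LPS (5 mg/kg) was instilled intratracheally 12 h after the last dose. Mice were euthanized 6 h later and lung TNF-α mRNA was measured by real-time qRT-PCR.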

Mus musculus [11] = experiment: Antiinflammatory activity in LPS-induced C57BL/6 mouse acute lung injury model assessed as decrease in total protein level at 5 mg/kg, po administered every 12 hrs for 36 hrs followed by LPS-induction for 12 hrs and measured at 6 hrs post LPS challenge; type: functional, organism-based; conditions: time 54.0 hrs
In short: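 Same C57BL/6 regimen: 5 mg/kg oral in 0.5% CMC-Na every 12 h for 36 h, then intratracheal LPS 5 mg/kg 12 h later, with sacrifice at 6 h. BALF was collected by rinsing the left lung with saline 4 times and centrifuged (1000 rpm, 4 °C, 10 min). Supernatant protein was measured by BCA assay.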

[12] = Toxicity in C57BL/6 mouse assessed as histopathological changes in lung at 5 mg/kg, po measured at 6 hrs by H and E staining analysis; type: organism-based; conditions: in vivo
In short: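 Lungs from C57BL/6 mice given 5 mg/kg orally every 12 h for 36 h, then intratracheal LPS 5 mg/kg and sacrificed 6 h later, were fixed in 4% PFA, paraffin-embedded and stained with H&E.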

Mus musculus [13] = experiment: In vivo Inhibition of NF-kappaB signalling pathway in mouse C57BL/6 lung assessed as decrease in phosphorylated p65 level at 5 mg/kg, po measured for 6 hrs by Western blot analysis; type: functional, organism-based
In short: (§5)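 In the C57BL/6 ALI model (5 mg/kg oral every 12 h for 36 h, then intratracheal LPS 5 mg/kg, sacrifice at 6 h), lung tissue was lysed in RIPA buffer with PMSF and protein was quantified by Bradford. Samples were run on 10% SDS-PAGE and immunoblotted for p65, phospho-p65 and IκB, with GAPDH as reference.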

Mus musculus [14] = experiment: In vivo Inhibition of NF-kappaB signalling pathway in mouse C57BL/6 lung assessed as upregulation of IkappaBalpha protein expression at 5 mg/kg, po measured for 6 hrs by Western blot analysis; type: functional, organism-based; in short: as §5
[15] = Acute toxicity in ICR mouse assessed as pathological changes in heart at 1000 to 1500 mg/kg, IG measured after 10 days by H and E staining method; type: organism-based; conditions: in vivo, po, 240 h, dose 1000-1500 mg/kg, time 10 day
In short: (§6)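 ICR mice (27 g ± 1 g; n = 24 total) given a single oral gavage dose on day 1 in CMC-Na with DMSO (<0.1%), dosing solution 50 mg/mL. Untreated mice served as controls. After 10 days, mice were sacrificed under general anaesthesia. Heart, liver, lung, spleen and kidney were harvested for H&E pathology.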

[16] = Acute toxicity in ICR mouse assessed as pathological changes in liver at 1000 to 1500 mg/kg, IG measured after 10 days by H and E staining method; type: organism-based; conditions: in vivo, po, 240 h, dose 1000-1500 mg/kg, time 10 day; in short: as §6
[17] = Acute toxicity in ICR mouse assessed as pathological changes in spleen at 1000 to 1500 mg/kg, IG measured after 10 days by H and E staining method; type: organism-based; conditions: in vivo, po, 240 h, dose 1000-1500 mg/kg, time 10 day; in short: as §6
[18] = Acute toxicity in ICR mouse assessed as pathological changes in lung at 1000 to 1500 mg/kg, IG measured after 10 days by H and E staining method; type: organism-based; conditions: in vivo, po, 240 h, dose 1000-1500 mg/kg, time 10 day; in short: as §6
[19] = Acute toxicity in ICR mouse assessed as pathological changes in kidney at 1000 to 1500 mg/kg, IG measured after 10 days by H and E staining method; type: organism-based; conditions: in vivo, po, 240 h, dose 1000-1500 mg/kg, time 10 day; in short: as §6
Homo sapiens = organism: Homo sapiens; experiment: Binding affinity to human recombinant MD-2 assessed as reduction in binding of LPS to MD-2 at 1 uM by ELISA analysis
Mus musculus [20] = experiment: Antiinflammatory activity in LPS-induced C57BL/6 mouse acute lung injury model assessed as decrease in BALF ALP level at 5 mg/kg, po administered every 12 hrs for 36 hrs followed by LPS-induction for 12 hrs and measured at 6 hrs post LPS challenge by ELISA analysis; conditions: time 54.0 hrs

Q: For `O=C(/C=C/c1ccc(OCc2ccc3ccccc3c2)cc1)Nc1nccs1`, which Activity [1] is on record?
A: 3.63%

Q: For `Cc1cccc(COc2ccc(/C=C/C(=O)Nc3nc4ccccc4s3)cc2)c1`, which Activity [1] is on record?
A: 9.26%

Q: For `O=C(O)/C=C/c1ccccc1` [CINNAMIC ACID], which Activity [1] is on record?
A: 9.51%

Q: With `COc1cccc(COc2ccc(/C=C/C(=O)Nc3nccs3)cc2)c1` as the molecule, how does the Activity (HEK-Blue hTLR4) read?
A: inactive

Q: For `Cc1cccc(COc2ccc(/C=C/C(=O)Nc3nccs3)cc2)c1`, which Activity [1] is on record?
A: 2.28%

Q: For `O=C(/C=C/c1ccc(OCc2ccc(F)cc2)cc1)Nc1nc2ccccc2s1`, which Activity [1] is on record?
A: 12.84%

Q: With `CC(C)c1ccc(COc2ccc(/C=C/C(=O)Nc3nc4ccccc4s3)cc2)cc1` as the molecule, how does the Activity [1] read?
A: 14.04%

Q: Which Activity [1] does the source give for `O=C(/C=C/c1ccc(OCc2c(Cl)cccc2Cl)cc1)Nc1nc2ccccc2s1` here?
A: 11.99%

Q: For `Cc1ccc(COc2ccc(/C=C/C(=O)Nc3nc4ccccc4s3)cc2)cc1`, which Activity (HEK-Blue hTLR4) is on record?
A: inactive

Q: Which Activity [1] does the source give for `O=C(/C=C/c1ccc(OCc2cccc(F)c2)cc1)Nc1nc2ccccc2s1` here?
A: 19%

Q: For `O=C(/C=C/c1ccc(OCc2cccc(Cl)c2)cc1)Nc1nc2ccccc2s1`, which Activity (HEK-Blue hTLR4) is on record?
A: inactive

Q: Which Activity [1] does the source give for `O=C(/C=C/c1ccc(OCc2cccc(F)c2)cc1)Nc1nccs1` here?
A: 7.66%

Q: With `O=C(/C=C/c1ccc(OCc2cccc(Cl)c2)cc1)Nc1nccs1` as the molecule, how does the Activity (HEK-Blue hTLR4) read?
A: inactive

Q: Which Activity [1] does the source give for `O=C(/C=C/c1ccc(OCc2cccc(F)c2)cc1)Nc1nc2ccccc2[nH]1` here?
A: 55.45%

Q: For `Cc1ccc(COc2ccc(/C=C/C(=O)Nc3nccs3)cc2)cc1`, which Activity [1] is on record?
A: 15.31%

Q: With `O=C(/C=C/c1ccc(OCc2ccc(F)cc2)cc1)Nc1nccs1` as the molecule, how does the Activity [1] read?
A: 12.05%

Q: What does the source list for `COc1cccc(COc2ccc(/C=C/C(=O)Nc3nc4ccccc4[nH]3)cc2)c1`?
A: Activity [1]: 64.3%; IC50 (RAW264.7 [2]): 2.58 µM; Activity (RAW264.7 [2]; dose 1-10 µM, time 24.5 hrs): Dose-Dependent Effect; IC50 (RAW264.7 [3]): 8.41 µM; Activity (RAW264.7 [3]; dose 1-10 µM, time 24.5 hrs): Dose-Dependent Effect; AUC(0-t) [4]: 462 ng·h/mL; AUC(0-inf) [5]: 465 ng·h/mL; half-life [6]: 4.25 h; Tmax [7]: 3.5 h; Cmax [8]: 163 ng/mL; Activity (RAW264.7 [9]): Active; Activity (Mus musculus [10]): Active; Activity (Mus musculus [11]): Active; Activity [12]: Non-Toxic; inhibition (Mus musculus [13]): Active; Activity (Mus musculus [14]): Active; Activity [15]: Non-Toxic; Activity [16]: Non-Toxic; Activity [17]: Non-Toxic; Activity [18]: Non-Toxic; Activity [19]: Non-Toxic; Activity (Homo sapiens): Active; Activity (Mus musculus [20]): Active

Q: For `COc1ccc(COc2ccc(/C=C/C(=O)Nc3nc4ccccc4s3)cc2)cc1`, which Activity [1] is on record?
A: 16.39%

Q: For `COc1ccc(COc2ccc(/C=C/C(=O)Nc3nccs3)cc2)cc1`, which Activity (HEK-Blue hTLR4) is on record?
A: inactive

Q: For `CC(C)c1ccc(COc2ccc(/C=C/C(=O)Nc3nccs3)cc2)cc1`, which Activity (HEK-Blue hTLR4) is on record?
A: inactive

Q: With `O=C(/C=C/c1ccc(OCc2c(Cl)cccc2Cl)cc1)Nc1nccs1` as the molecule, how does the Activity [1] read?
A: 8.16%

Q: With `O=C(/C=C/c1ccc(OCc2ccc3ccccc3c2)cc1)Nc1nc2ccccc2[nH]1` as the molecule, how does the Activity [1] read?
A: 9.07%

Q: Which Activity [1] does the source give for `O=C(/C=C/c1ccc(OCc2c(Cl)cccc2Cl)cc1)Nc1nc2ccccc2[nH]1` here?
A: 19.64%

Q: For `O=C(/C=C/c1ccc(OCc2ccc3ccccc3c2)cc1)Nc1nc2ccccc2s1`, which Activity [1] is on record?
A: 14.17%

Q: For `Cc1ccc(COc2ccc(/C=C/C(=O)Nc3nc4ccccc4[nH]3)cc2)cc1`, which Activity [1] is on record?
A: 43.08%

Q: For `O=C(/C=C/c1ccc(OCc2ccc(F)cc2)cc1)Nc1nc2ccccc2[nH]1`, which Activity [1] is on record?
A: 29.65%

Q: For `COc1cccc(COc2ccc(/C=C/C(=O)Nc3nc4ccccc4s3)cc2)c1`, which Activity [1] is on record?
A: 14.12%

Q: Which Activity [1] does the source give for `O=C(/C=C/c1ccc(OCc2cccc(Cl)c2)cc1)Nc1nc2ccccc2[nH]1` here?
A: 41.13%
